In ChEMBL document CHEMBL4118248, “Small Molecule Proprotein Convertase Subtilisin/Kexin Type 9 (PCSK9) Inhibitors: Hit to Lead Optimization of Systemic Agents” (J Med Chem, 2018):
Active and inactive are the calls of the source. The rule behind the calls is not given here.

Columns and labels:
[1] = Lipophilicity, log D of the compound by shake flask method; assay type: physicochemical; conditions: octanol/water
How it was run: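 LogD measured by the shake-flask method.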

[2] = Intrinsic clearance in human liver microsomes; assay type: ADME, microsome; conditions: read-out: CLH
[3] = target: T1, Voltage-gated inwardly rectifying potassium channel KCNH2 (Homo sapiens, UniProt Q12809); test: Inhibition of dofetilide binding to human ERG by fluorescence polarization assay
T1 sequence (Q12809 whole entry): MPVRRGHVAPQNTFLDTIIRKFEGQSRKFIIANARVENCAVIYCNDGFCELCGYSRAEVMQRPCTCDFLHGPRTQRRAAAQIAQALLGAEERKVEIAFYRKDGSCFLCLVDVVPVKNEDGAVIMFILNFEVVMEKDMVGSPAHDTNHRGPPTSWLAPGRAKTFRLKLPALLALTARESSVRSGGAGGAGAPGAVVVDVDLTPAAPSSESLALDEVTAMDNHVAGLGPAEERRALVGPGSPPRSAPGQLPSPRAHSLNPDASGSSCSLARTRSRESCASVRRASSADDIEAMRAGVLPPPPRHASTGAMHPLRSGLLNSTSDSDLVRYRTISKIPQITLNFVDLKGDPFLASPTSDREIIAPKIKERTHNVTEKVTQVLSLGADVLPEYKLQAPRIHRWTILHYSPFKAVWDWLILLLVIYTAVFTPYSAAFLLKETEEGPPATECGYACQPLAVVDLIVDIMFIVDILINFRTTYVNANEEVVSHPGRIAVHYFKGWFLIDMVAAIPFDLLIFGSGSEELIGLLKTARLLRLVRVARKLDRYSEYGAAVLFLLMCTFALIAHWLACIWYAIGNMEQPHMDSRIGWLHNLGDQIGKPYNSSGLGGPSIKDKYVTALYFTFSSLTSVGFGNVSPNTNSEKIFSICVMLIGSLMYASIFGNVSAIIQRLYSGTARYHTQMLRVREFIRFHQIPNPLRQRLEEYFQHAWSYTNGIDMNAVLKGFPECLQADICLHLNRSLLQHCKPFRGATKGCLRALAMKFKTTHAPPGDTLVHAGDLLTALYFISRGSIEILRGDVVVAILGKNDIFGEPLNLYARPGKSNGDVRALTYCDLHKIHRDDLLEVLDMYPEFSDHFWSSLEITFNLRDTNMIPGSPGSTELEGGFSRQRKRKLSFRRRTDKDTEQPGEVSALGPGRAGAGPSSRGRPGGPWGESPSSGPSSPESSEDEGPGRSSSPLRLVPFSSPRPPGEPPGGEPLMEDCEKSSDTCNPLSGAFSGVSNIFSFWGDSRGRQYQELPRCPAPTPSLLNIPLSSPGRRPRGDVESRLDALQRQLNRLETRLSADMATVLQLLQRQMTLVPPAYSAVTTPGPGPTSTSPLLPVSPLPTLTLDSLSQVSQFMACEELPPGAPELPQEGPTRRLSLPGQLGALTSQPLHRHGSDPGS

[4] = target: T1, Voltage-gated inwardly rectifying potassium channel KCNH2; test: Inhibition of human ERG by patch clamp method
80S Ribosome [5] = test: Binding affinity to 80S ribosome in human HuH7 cells assessed as inhibition of PCSK9 mRNA translation after overnight incubation by ELISA; assay type: cell-based; conditions: huh-7
How it was run: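 Huh7 cells kept in high-glucose DMEM, 10% BSA-free FBS, 2 mM L-glutamine, pen/strep at 37 °C, 5% CO2. Plated 7,500/well with compound or vehicle and incubated overnight (16-20 h). Secreted PCSK9 in the medium read by AlphaLISA: two antibodies to different mature-PCSK9 epitopes, biotinylated antibody 3 nM final, acceptor beads 10 µg/mL, 0.5 h rt; streptavidin donor beads 40 µg/mL, 1 h rt.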

Bone marrow cell = test: Cytotoxicity against rat bone marrow cells assessed as reduction in cell viability after 72 hrs by CellTiter-Glo assay; assay type: cell-based
Rattus norvegicus [6] = test: In vivo drugmetabolism in rat assessed as (R)-N-(3-Chloropyridin-2-yl)-4-(6-(methylamino)pyrazin-2-yl)-N-(piperidin-3-yl)benzamide formation; assay type: ADME, organism-based
Rhesus monkey = test: In vivo drugmetabolism in non-human primate assessed as (R)-N-(3-Chloropyridin-2-yl)-4-(6-(methylamino)pyrazin-2-yl)-N-(piperidin-3-yl)benzamide formation; assay type: ADME, organism-based, Macaca mulatta
IEC-6 = test: Cytotoxicity against rat IEC-6 cells assessed as reduction in cell viability after 3 days by CellTiter-Glo assay; assay type: cell-based; conditions: IEC-6, 72 h
How it was run: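 Rat intestinal epithelial IEC-6 cells; viability read by CellTiter-Glo ATP luminescence.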

[7] = Apparent permeability in RRCK cells; assay type: ADME, cell-based, Canis lupus familiaris, MDCKII-LE; conditions: dog, MDCK
How it was run: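 Passive permeability measured in RRCK cells, a modified Madin-Darby canine kidney line; Papp reported in 10^-6 cm/s.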

[8] = Intrinsic clearance in rat liver microsomes; assay type: ADME, microsome; conditions: read-out: CLH
80S Ribosome [9] = test: Binding affinity to 80S ribosome in human HuH7 cells harboring pCMV-truncated human PCSK9 (1 to 152 residues)-proLuc assessed as inhibition of PCSK9 mRNA translation after overnight incubation by luciferase reporter gene assay; assay type: cell-based; conditions: huh-7
How it was run: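 Huh7 cells stably carry human PCSK9 prodomain (aa 1-152) fused to firefly luciferase (aa 2-550) in pcDNA3.1, kept under 900 µg/mL Geneticin. Plated 10,000/well in phenol red-free DMEM/10% FBS and left 4 h, then compound added (top final 20 µM, 0.5% DMSO). Incubated overnight at 37 °C, luminescence read with SteadyGlo.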

CYP2C9 = CYP2C9 (Homo sapiens, UniProt P11712); test: Inhibition of CYP2C9 (unknown origin) at 3 uM relative to control; assay type: ADME
Chain of CYP2C9 (P11712 whole entry): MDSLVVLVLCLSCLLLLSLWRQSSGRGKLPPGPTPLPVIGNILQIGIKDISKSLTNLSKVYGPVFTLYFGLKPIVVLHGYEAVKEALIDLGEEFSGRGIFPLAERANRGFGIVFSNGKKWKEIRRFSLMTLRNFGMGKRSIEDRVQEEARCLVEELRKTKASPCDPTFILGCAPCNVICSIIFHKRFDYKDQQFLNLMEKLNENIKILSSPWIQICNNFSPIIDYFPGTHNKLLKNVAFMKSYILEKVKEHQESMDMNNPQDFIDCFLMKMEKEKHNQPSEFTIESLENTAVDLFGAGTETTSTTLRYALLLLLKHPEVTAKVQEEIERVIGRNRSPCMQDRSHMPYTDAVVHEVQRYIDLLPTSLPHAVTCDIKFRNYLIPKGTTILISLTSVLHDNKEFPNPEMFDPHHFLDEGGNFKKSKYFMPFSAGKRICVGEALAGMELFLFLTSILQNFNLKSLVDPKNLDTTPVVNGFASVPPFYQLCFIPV
How it was run: (§1)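 Inhibition of CYP1A2, 2D6, 2C9 and 3A4 reported as IC50, or as percent inhibition at 3 µM.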

CYP3A4 = CYP3A4 (Homo sapiens, UniProt P08684); test: Inhibition of CYP3A4 (unknown origin) at 3 uM relative to control; assay type: ADME; how it was run: as §1
Chain of CYP3A4 (P08684 whole entry): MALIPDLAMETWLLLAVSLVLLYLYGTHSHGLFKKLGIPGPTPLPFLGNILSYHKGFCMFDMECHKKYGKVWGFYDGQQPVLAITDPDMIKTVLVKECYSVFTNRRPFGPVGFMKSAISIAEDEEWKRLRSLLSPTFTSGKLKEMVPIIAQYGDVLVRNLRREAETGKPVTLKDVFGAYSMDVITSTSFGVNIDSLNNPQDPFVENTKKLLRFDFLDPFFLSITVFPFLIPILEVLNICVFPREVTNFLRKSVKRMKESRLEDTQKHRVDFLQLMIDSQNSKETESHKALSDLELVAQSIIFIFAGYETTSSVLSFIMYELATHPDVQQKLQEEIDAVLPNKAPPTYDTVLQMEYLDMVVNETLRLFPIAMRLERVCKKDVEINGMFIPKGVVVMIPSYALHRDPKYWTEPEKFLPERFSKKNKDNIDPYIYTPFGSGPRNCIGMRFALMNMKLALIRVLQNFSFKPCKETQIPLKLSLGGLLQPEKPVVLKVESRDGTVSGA

CYP1A2 = target: T2, CYP1A2 (Homo sapiens, UniProt P05177); test: Inhibition of CYP1A2 (unknown origin) at 3 uM relative to control; assay type: ADME; how it was run: as §1
T2 sequence (P05177 whole entry): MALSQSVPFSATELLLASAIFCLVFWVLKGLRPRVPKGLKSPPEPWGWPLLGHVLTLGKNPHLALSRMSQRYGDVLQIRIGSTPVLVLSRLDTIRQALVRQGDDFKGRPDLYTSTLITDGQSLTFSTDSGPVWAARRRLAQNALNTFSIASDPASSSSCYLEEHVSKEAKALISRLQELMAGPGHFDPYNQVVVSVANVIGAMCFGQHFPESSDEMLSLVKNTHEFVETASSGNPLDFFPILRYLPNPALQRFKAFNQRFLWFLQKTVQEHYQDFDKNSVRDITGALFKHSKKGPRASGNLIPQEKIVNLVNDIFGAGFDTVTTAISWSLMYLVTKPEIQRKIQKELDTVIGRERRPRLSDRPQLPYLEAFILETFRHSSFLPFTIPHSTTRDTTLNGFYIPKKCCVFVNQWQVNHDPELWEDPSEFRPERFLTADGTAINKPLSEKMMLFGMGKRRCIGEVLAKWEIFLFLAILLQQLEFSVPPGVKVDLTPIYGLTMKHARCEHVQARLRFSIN

CYP2D6 = CYP2D6 (Homo sapiens, UniProt P10635); test: Inhibition of CYP2D6 (unknown origin) at 3 uM relative to control; assay type: ADME; how it was run: as §1
Chain of CYP2D6 (P10635 whole entry): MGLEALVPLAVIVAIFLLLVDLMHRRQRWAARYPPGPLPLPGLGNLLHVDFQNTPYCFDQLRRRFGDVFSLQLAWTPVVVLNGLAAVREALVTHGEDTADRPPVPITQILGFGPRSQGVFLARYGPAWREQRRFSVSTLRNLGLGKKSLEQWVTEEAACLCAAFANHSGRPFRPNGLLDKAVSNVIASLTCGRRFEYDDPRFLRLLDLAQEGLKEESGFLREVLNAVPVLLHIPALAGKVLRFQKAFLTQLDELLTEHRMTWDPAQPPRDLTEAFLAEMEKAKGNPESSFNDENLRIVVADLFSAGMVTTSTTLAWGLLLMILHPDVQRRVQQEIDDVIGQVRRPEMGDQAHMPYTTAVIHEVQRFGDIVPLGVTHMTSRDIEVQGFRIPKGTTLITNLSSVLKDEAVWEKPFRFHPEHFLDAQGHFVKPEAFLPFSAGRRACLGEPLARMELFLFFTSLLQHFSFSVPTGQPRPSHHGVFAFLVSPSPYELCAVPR

[10] = Permeability from apical to basolateral side in MDCK cells harboring MDR1; assay type: ADME, cell-based, Canis lupus familiaris; conditions: dog, read-out: permeability
How it was run: (§2)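 Bidirectional permeability across MDR1-transfected MDCK monolayers, apical-to-basolateral and basolateral-to-apical; Papp reported in 10^-6 cm/s.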

[11] = Permeability from basolateral to apical side in MDCK cells harboring MDR1; assay type: ADME, cell-based, Canis lupus familiaris; conditions: dog, read-out: permeability; how it was run: as §2
[12] = Fraction unbound in rat plasma; assay type: ADME, cell-free
How it was run: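 Unbound fraction measured in rat plasma.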

[13] = Selectivity index, ratio of IC50 for cytotoxicity against rat bone marrow cells to IC50 for 80S ribosome in human HuH7 cells harboring pCMV-truncated human PCSK9 (1 to 152 residues)-proLuc; assay type: toxicity, cell-based; conditions: read-out: Ratio IC50
[14] = Cytotoxicity against human CD34-positive hematopoietic progenitor cells assessed as reduction in cell viability after 72 hrs by CellTiter-Glo assay; assay type: cell-based
Rattus norvegicus [15] = test: Toxicity in Crl:CD(SD) rat assessed as single cell necrosis in crypt cells in ileum at 50 mg/kg/day, po daily via gavage for 14 days measured on day 15 post last dose; assay type: organism-based; conditions: in vivo, 336 h
Mus musculus = test: Inhibition of PCSK9 secretion in plasma of humanized PCSK9 C57BL6J mouse assessed as free plasma concentration required to show effect at 30 to 100 mg/kg, po via gavage measured up to 24 hrs by ELISA; assay type: functional
How it was run: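 Humanized PCSK9 mice given a single oral dose of 30 or 100 mg/kg, with vehicle group. Plasma PCSK9 followed over 0-24 h and normalized to t = 0. Free effective concentration derived from the whole time course with an indirect-effect PK/PD model.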

Rattus norvegicus [16] = test: Toxicity in Crl:CD(SD) rat assessed as discolored/mottled liver at 50 mg/kg/day, po daily via gavage for 14 days measured on day 15 post last dose; assay type: organism-based; conditions: in vivo, 336 h
How it was run: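 Male rats, 5 per group, given vehicle or compound at 50 mg/kg/day by oral gavage for 14 days. Mortality, clinical signs and hematology monitored throughout. Necropsy on day 15 with microscopy of bone marrow, ileum, duodenum, jejunum and liver. Toxicokinetics at 1, 3, 6 and 24 h post-dose on day 14.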

Rattus norvegicus [17] = test: Toxicity in Crl:CD(SD) rat assessed as mortality at >= 150 mg/kg/day, po daily via gavage for 14 days measured on day 15 post last dose; assay type: organism-based; conditions: in vivo, 336 h
Rattus norvegicus [18] = test: Toxicity in Crl:CD(SD) rat at 50 mg/kg/day, po daily via gavage for 14 days measured on day 15 post last dose; assay type: organism-based; conditions: in vivo, 336 h
How it was run: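 Male rats, 5 per group, given vehicle or test compound at 50 mg/kg by daily oral gavage for 14 days. Mortality, clinical signs and hematology were monitored throughout. Toxicokinetics were sampled at 1, 3, 6 and 24 h post-dose on day 14. Necropsy was on day 15, with microscopic evaluation of bone marrow, ileum, duodenum, jejunum and liver.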

Rattus norvegicus [19] = test: Toxicity in Crl:CD(SD) rat assessed as mortality at 500 mg/kg/day, po daily via gavage for 14 days; assay type: organism-based; conditions: in vivo, 336 h
How it was run: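 Rats dosed orally at 50, 150 and 500 mg/kg/day for 14 days; crypt epithelium of duodenum/jejunum examined histologically and mortality recorded.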

[20] = Total Cmax in Crl:CD(SD) rat at 50 mg/kg/day, po daily via gavage for 14 days measured on day 14 post last dose up to 24 hrs; assay type: ADME, organism-based; design: dose 50 mg/kg/day, route oral; conditions: in vivo
[21] = Total plasma concentration in Crl:CD(SD) rat at 50 mg/kg/day, po daily via gavage for 14 days measured on day 14 post last dose up to 24 hrs; assay type: ADME, organism-based; conditions: in vivo
Rattus norvegicus [22] = test: Toxicity in Crl:CD(SD) rat at 50 mg/kg/day, po daily via gavage for 14 days; assay type: organism-based; conditions: in vivo, 336 h
Ribosome [23] = test: Binding affinity to 80S ribosome in rat IEC-6 cells assessed as induction of changes in Ndc80 nascent chain expression at 4 uM by ribosome profiling method; assay type: cell-based
How it was run: (§3)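 Rat IEC-6 cells exposed 1 h to 4 µM compound or vehicle, followed by ribosome profiling. Cumulative read fractions along annotated protein regions compared with vehicle. RPKM taken from reads 3' of the Dmax position when the Dmax Z-score is >2.0, otherwise 3' of codon 50.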

Ribosome [24] = test: Binding affinity to 80S ribosome in rat IEC-6 cells assessed as induction of changes in Cox15 nascent chain expression at 4 uM by ribosome profiling method; assay type: cell-based; how it was run: as §3
80S Ribosome [25] = test: Binding affinity of [3H]PF-06446846 to human 80S ribosome

Compound CN(C)c1cncc(-c2ccc(C(=O)N(c3ncccc3Cl)[C@@H]3CCCNC3)cc2)n1 has a logD [1] of 1.37, a microsomal CLint [2] of 18.2 µL/min/mg and a Ki [3] of 14.1 µM. For the same compound, the IC50 [4] was 43.2 µM, the IC50 (80S Ribosome [5]) was 2.97 µM and the IC50 (Bone marrow cell) was 30.1 µM. For the same compound, the Drug metabolism (Rattus norvegicus [6]) was “Metabolite_Detected” and the Drug metabolism (Rhesus monkey) was “Metabolite_Notdetected”.
In the case of Cc1cnc2c(c1)nnn2-c1ccc(C(=O)N(c2ncccc2Cl)[C@@H]2CCCNC2)nc1, the logD [1] is reported as 0.7, the IC50 (IEC-6) is reported as over 20 µM and the Papp [7] is reported as 6.2 ×10⁻⁶ cm/s. It also gave a microsomal CLint [8] of 15.1 µL/min/mg, a microsomal CLint [2] of 9.3 µL/min/mg and an IC50 (80S Ribosome [9]) of 0.85 µM. For the same compound, the Ki [3] was 5.9 µM, the inhibition at 3 µM (CYP2C9) was under 13% and the inhibition at 3 µM (CYP3A4) was under 13%. For the same compound, the inhibition at 3 µM (CYP1A2) was under 13%, the inhibition at 3 µM (CYP2D6) was under 13% and the Papp A→B [10] was 1.3 ×10⁻⁶ cm/s. For the same compound, the Papp B→A [11] was 19.9 ×10⁻⁶ cm/s, the fraction unbound [12] was 0.24 and the IC50 [4] was 3.6 µM. For the same compound, the selectivity ratio [13] was over 30, the IC50 (80S Ribosome [5]) was 1.37 µM and the IC50 (Bone marrow cell) was 20 to 65 µM. The IC50 [14] was over 20 µM, the Activity (Rattus norvegicus [15]) was “Non-Toxic” and the “Cp(f)” value (Mus musculus) was 175 nM. For the same compound, the Activity (Rattus norvegicus [16]) was “Toxic”, the Activity (Rattus norvegicus [17]) was “Toxic” and the Activity (Rattus norvegicus [18]) was “Non-Toxic”. The Activity (Rattus norvegicus [19]) was “Toxic”, the Cmax [20] was 9660 ng/mL and the concentration [21] was 15.9 µM. The NOAEL (Rattus norvegicus [22]) was 4.231 µM, the Activity (Ribosome [23]) was “Active” and the Activity (Ribosome [24]) was “Active”. The Ki (80S Ribosome [25]) was 63 µM.
